Reference: ChEMBL document CHEMBL1782042, “Efficient microwave-assisted synthesis and antitumor activity of novel 4,4'-methylenebis[2-(3-aryl-4,5-dihydro-1H-pyrazol-5-yl)phenols]” (Eur J Med Chem, 2011)

Tests used:
HOP-92 = assay: Cytotoxicity against human HOP92 cells; format: cell-based
In short: (§1)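 NCI 60 human tumour cell line screen, second stage at five concentrations (100, 10, 1.0, 0.1 and 0.01 μM). Continuous drug exposure for 48 h, with cell growth estimated by sulforhodamine B protein staining. GI50 is the drug concentration giving a 50% reduction in net protein increase relative to control cells over the incubation.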

SF-268 [1] = assay: Cytotoxicity against human SF268 cells; format: cell-based; in short: as §1
UACC-62 = assay: Cytotoxicity against human UACC62 cells; format: cell-based
In short: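 NCI 60 human tumour cell line screen; five concentration levels (100, 10, 1.0, 0.1 and 0.01 μM), 48 h continuous drug exposure. Cell growth estimated by sulforhodamine B (SRB) protein staining. GI50 taken as the drug concentration giving a 50% reduction in net protein increase relative to control cells over the incubation.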

RPMI-8226 = assay: Anticancer activity against human RPMI8226 cells after 48 hrs by sulforhodamine B assay; format: functional; conditions: RPMI-8226, 48 h
In short: (§2)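 NCI 60-cell-line in vitro screen, second stage: five concentration levels (100, 10, 1.0, 0.1 and 0.01 μM) with 48 h continuous drug exposure. Cell growth was estimated by sulforhodamine B protein staining. GI50 is the drug concentration that gives a 50% reduction in net protein increase relative to control cells over the incubation.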

BT-549 = assay: Cytotoxicity against human BT549 cells; format: cell-based; in short: as §1
MDA-MB-468 = assay: Cytotoxicity against human MDA-MB-468 cells; format: cell-based; in short: as §1
SW-620 = assay: Anticancer activity against human SW620 cells after 48 hrs by sulforhodamine B assay; format: functional; conditions: SW-620, 48 h
In short: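 NCI 60-cell-line screen, second stage. Five concentration levels (100, 10, 1.0, 0.1 and 0.01 μM), 48 h continuous drug exposure. Cell growth was estimated by sulforhodamine B protein staining. GI50 is the concentration giving a 50% reduction in net protein increase relative to control cells over the drug incubation. Compounds entered this stage after an earlier single-dose screen.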

SF-268 [2] = assay: Anticancer activity against human SF268 cells after 48 hrs by sulforhodamine B assay; format: functional; conditions: SF-268, 48 h; in short: as §2
M14 = assay: Anticancer activity against human M14 cells after 48 hrs by sulforhodamine B assay; format: functional; conditions: M14, 48 h; in short: as §2
OVCAR-5 = assay: Anticancer activity against human OVCAR5 cells after 48 hrs by sulforhodamine B assay; format: functional; conditions: OVCAR-5, 48 h; in short: as §2
SN12C = assay: Anticancer activity against human SN12C cells after 48 hrs by sulforhodamine B assay; format: functional; in short: as §2
Hs-578T = assay: Anticancer activity against human Hs578T cells after 48 hrs by sulforhodamine B assay; format: functional; in short: as §2

**Q.** Which LC50 (HOP-92) does the source give for `Oc1ccc(Cc2ccc(O)c(C3CC(c4ccc(Cl)cc4)=NN3)c2)cc1C1CC(c2ccc(Cl)cc2)=NN1` (configuration not stated) here?
**A.** > 100 µM

**Q.** What about the LC50 (SF-268 [1]) of the same molecule?
**A.** > 100 µM

**Q.** What about the LC50 (UACC-62) of the same molecule?
**A.** 43.6 µM

**Q.** And the GI50 (RPMI-8226)?
**A.** 5.09 µM

**Q.** What about the LC50 (BT-549) of the same molecule?
**A.** > 100 µM

**Q.** And the LC50 (MDA-MB-468)?
**A.** > 100 µM

**Q.** What about the GI50 (SW-620) of the same molecule?
**A.** 3.29 µM

**Q.** And the GI50 (SF-268 [2])?
**A.** 3.22 µM

**Q.** And the GI50 (M14)?
**A.** 4.45 µM

**Q.** And the GI50 (OVCAR-5)?
**A.** 6.1 µM

**Q.** What about the GI50 (SN12C) of the same molecule?
**A.** 2.86 µM

**Q.** What about the GI50 (Hs-578T) of the same molecule?
**A.** 2.76 µM
